Calls of active or inactive are those of the source. The rule behind the calls is not given here.
Columns and labels:
Plasmodium falciparum [1] = experiment: Antiplasmodial activity against blood stage of Plasmodium falciparum 3D7 assessed as parasite growth inhibition; assay type: functional, organism-based
Plasmodium falciparum [2] = experiment: Covalent binding affinity to N-terminal 6His-SUMO-tagged Plasmodium falciparum FKBP35 binding domain (FBD35) (Q5-A128) expressed in Escherichia coli BL21 (DE3) cells assessed as binding at C106 position by mass spectrometry
Outline: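 Protein-compound reaction mixture saved in parallel with DSC. Denatured in urea/NaCl in 50 mM Tris pH 8.0, reduced with TCEP at 37 °C for 60 min, free thiols alkylated with iodoacetamide at RT in the dark for 30 min. Digested with chymotrypsin (1:100 molar) overnight at 37 °C, quenched with formic acid. Peptides resolved on C18 UPLC at 45 °C and analyzed by Q Exactive HF MS.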

Plasmodium falciparum [3] = experiment: Binding affinity to N-terminal 6His-SUMO-tagged Plasmodium falciparum FKBP35 binding domain (FBD35) (Q5-A128) expressed in Escherichia coli BL21 (DE3) cells assessed as change in melting temperature at 40 uM by differential scanning […] analysis
Outline: (§1)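 Differential scanning calorimetry. Purified protein (6His-SUMO tag removed) dialyzed into 25 mM HEPES pH 7.8, 150 mM NaCl. Protein at 0.4 mg/mL (6-9 uM), with or without compound at 40 µM, 2% DMSO (v/v). Scanned 25-90 °C, reference scans subtracted. Tm taken as midpoint of the heat capacity curve.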

[4] = target: Peptidyl-prolyl cis-trans isomerase FKBP1A (Homo sapiens, UniProt P62942); experiment: Binding affinity to N-terminal 6His-SUMO-tagged human full length FKBP12 expressed in Escherichia coli BL21 (DE3) cells assessed as change in melting temperature at 40 uM by differential scanning […] analysis; outline: as §1
Plasmodium falciparum [5] = experiment: Antiplasmodial activity against blood stage of Plasmodium falciparum NF54 assessed as parasite growth inhibition
[6] = Displacement of fluorescent tracer Rap-Gly-BDP from nanoluciferse-tagged Plasmodium falciparum FKBP35 expressed in HEK293T cells incubated for 2 hrs by NanoBRET assay; assay type: cell-based; conditions: HEK-293T
Outline: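 HEK293T cells stably expressing N-terminal NanoLuc-FKBP35 (lentiviral, puromycin-selected) plated at 0.2 x 10^6 cells/mL in Opti-MEM and incubated overnight at 37°C, 5% CO2. Rap-Gly-BDP tracer added to 1 µM for 10 min, then test compounds at varying concentrations for 2 h at 37°C. Nano-Glo substrate plus extracellular NanoLuc inhibitor added and read immediately. BRET ratio corrected against no-tracer control.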

Chain of Peptidyl-prolyl cis-trans isomerase FKBP1A (P62942 whole entry): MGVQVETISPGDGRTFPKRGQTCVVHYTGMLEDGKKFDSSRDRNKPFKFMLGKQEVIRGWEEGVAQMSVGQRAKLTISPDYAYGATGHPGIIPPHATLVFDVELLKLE

Activity [4]	Structure (SMILES)	Activity (Plasmodium falciparum [3])	IC50 (Plasmodium falciparum [5]) [nM]	further results
–	CCc1ccccc1NC(=O)CSc1nc2cccnc2[nH]1	–	–	IC50 (Plasmodium falciparum [1]): 235 nM
Not Active	C=CC(=O)NCc1ccccc1NC(=O)CSc1nc2cccnc2[nH]1	inactive	–	Activity (Plasmodium falciparum [2]): Active
Not Active	CCC(=O)NCc1ccccc1NC(=O)CSc1nc2cccnc2[nH]1	inactive	–	–
–	O=C(NNC(=O)C12CC3CC(CC(C3)C1)C2)c1ccncc1	–	–	IC50 (Plasmodium falciparum [1]): 250 nM
Not Active	C=CC(=O)NCc1ccc(NC(=O)CSc2nc3cccnc3[nH]2)cc1	inactive	–	Activity (Plasmodium falciparum [2]): Active
–	C=CC[C@@H]1/C=C(\C)C[C@H](C)C[C@H](OC)[C@H]2O[C@@](O)(C(=O)C(=O)N3CCCC[C@H]3C(=O)O[C@H](/C(C)=C/[C@@H]3CC[C@@H](O)[C@H](OC)C3)[C@H](C)[C@@H](O)CC1=O)[C@H](C)C[C@@H]2OC [TACROLIMUS ANHYDROUS]	–	1900	–
–	CO[C@H]1C[C@@H]2CC[C@@H](C)[C@@](O)(O2)C(=O)C(=O)N2CCCC[C@H]2C(=O)O[C@H]([C@H](C)C[C@@H]2CC[C@@H](O)[C@H](OC)C2)CC(=O)[C@H](C)/C=C(\C)[C@@H](O)[C@@H](OC)C(=O)[C@H](C)C[C@H](C)/C=C/C=C/C=C/1C [SIROLIMUS]	–	2600	IC50 [6]: 34 nM
–	CC[C@H]1CN(Cc2ccccn2)C(=O)C2CCCC1N2S(=O)(=O)c1cc(Cl)cc(Cl)c1 (some centres undefined)	–	2300	–
